According to ChEMBL document CHEMBL1126902, “Synthesis, chemical reactivity, and antitumor evaluation of congeners of carmethizole hydrochloride, an experimental "acylated vinylogous carbinolamine" tumor inhibitor” (J Med Chem, 1993):
Values belong to the molecule of their own block, whether it stands above or below them.

Tests used:
HT-29 = experiment: Concentration required to inhibit tumor growth in HT29, human colon adenocarcinoma cell line; type: functional, cell-based; conditions: Homo sapiens, HT-29
Method in brief: (§1)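 Cells grown in RPMI 1640 with 5% fetal calf serum, 5% NuSerum IV and 20 mM HEPES, seeded and allowed to adhere overnight. Compound dissolved in RPMI-1640 plus HEPES and tested over a 5 log range (10 concentrations) for 72 h. Read-out by sulforhodamine B assay. Median-effect dose derived by nonlinear regression of the concentration-effect curve.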

[1] = Concentration required to inhibit tumor growth in PSN-1, human pancreatic carcinoma cell line; type: functional
Method in brief: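 PSN-1 pancreatic carcinoma cells exposed to compound dissolved in RPMI-1640 plus HEPES at its maximum soluble concentration for 72 h. Read-out by sulforhodamine B colorimetric assay.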

[2] = Concentration required to inhibit tumor growth in […], human breast adenocarcinoma cell line; type: functional; method in brief: as §1
A549 = experiment: Concentration required to inhibit tumor growth in A549, human lung carcinoma (NSCLC) cell line; type: functional, cell-based; method in brief: as §1
L1210 (Mus musculus) = experiment: Concentration required to inhibit tumor growth in L1210, murine lymphocytic leukemia cell line
[3] = Percent increase in life span of dying mice tested in vivo at 182 mg/kg against ip implanted LOX amelanotic melanoma in mice (60-day survivors); type: functional; conditions: Mus musculus, 1440 h, route intraperitoneal
Method in brief: (§2)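 Female CD2F1 mice implanted ip with ascitic fluid carrying ca. 1.7×10^6 LOX amelanotic melanoma cells. Drug given ip on days 1, 5 and 9, starting 24 h after implant, dosed by exact body weight; solutions or suspensions made fresh daily. %ILS is from the median day of death of dying mice versus controls, excluding 60-day survivors.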

P388 [4] = experiment: Percent increase in life span of dying mice tested in vivo at 22.8 mg/kg against ip implanted P388 Leukemia in mice; type: functional; conditions: Mus musculus, route intraperitoneal
Method in brief: (§3)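 Portage-CD2F1 female mice inoculated ip with ascitic fluid carrying ca. 5.2×10^6 P388 leukemia cells. Drug given ip daily on days 1-5, starting 24 h after inoculation, dosed by average body weight. %ILS is from the median day of death of dying mice versus controls.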

P388 [5] = experiment: Change in tumor cell population in ip implanted P388 Leukemia in mice after administration of compound at 11.4 mg/kg; type: functional, Mus musculus; conditions: route intraperitoneal
Method in brief: (§4)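 Female Portage-CD2F1 mice were inoculated ip with ascitic fluid holding ca. 5.2×10^6 P388 cells. Dosing was ip on days 1-5, starting 24 h after inoculation, by average body weight, as a solution or suspension in saline plus Tween 80. KE is the net log change in viable tumor cell population from start to end of the treatment period.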

[6] = Percent increase in life span of dying mice tested in vivo at 91 mg/kg against ip implanted LOX amelanotic melanoma in mice (60-day survivors); type: functional; conditions: Mus musculus, 1440 h, route intraperitoneal
Method in brief: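 Nude CD2F1 female mice were implanted ip with ascitic fluid containing ca. 1.7×10^6 LOX amelanotic melanoma cells. Drug was given ip on days 1, 5 and 9, starting 24 h after implantation, and dosed by exact body weight. Solutions or suspensions were made fresh daily in saline plus Tween 80. %ILS was calculated from the median day of death of dying mice versus controls, excluding 60-day survivors.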

P388 [7] = experiment: Change in tumor cell population in ip implanted P388 Leukemia in mice after administration of compound at 22.8 mg/kg; type: functional, Mus musculus; conditions: route intraperitoneal; method in brief: as §4
P388 [8] = experiment: Change in tumor cell population in ip implanted P388 Leukemia in mice after administration of compound at 91 mg/kg; type: functional, Mus musculus; conditions: route intraperitoneal
Method in brief: (§5)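 P388 leukemia: ascitic fluid with ca. 5.2×10^6 cells inoculated ip into Portage-CD₂F₁ female mice. Drug given ip on days 1-5, starting 24 h after inoculation, dosed by average body weight. Vehicle was saline plus Tween 80, as a solution or suspension. KE = net log change in viable tumor cells from start to end of treatment.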

P388 [9] = experiment: Percent increase in life span of dying mice tested in vivo at 11.4 mg/kg against ip implanted P388 Leukemia in mice; type: functional; conditions: Mus musculus, route intraperitoneal; method in brief: as §3
P388 [10] = experiment: Percent increase in life span of dying mice tested in vivo at 91 mg/kg against ip implanted P388 Leukemia in mice; type: functional; conditions: Mus musculus, route intraperitoneal
Method in brief: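 Portage-CD2F1 female mice were inoculated ip with ascitic fluid containing ca. 5.2×10^6 P388 leukemia cells. Drug was given ip daily on days 1-5, starting 24 h after inoculation, and dosed by average body weight. %ILS was calculated from the median day of death of dying mice versus controls.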

P388 [11] = experiment: Change in tumor cell population in ip implanted P388 Leukemia in mice after administration of compound at 45.5 mg/kg; type: functional, Mus musculus; conditions: route intraperitoneal; method in brief: as §5
[12] = Change in tumor cell population in ip implanted LOX amelanotic melanoma in mice after administration of compound at 22.75 mg/kg; type: functional, Mus musculus; conditions: route intraperitoneal
Method in brief: (§6)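 Female CD2F1 mice were implanted ip with ascitic fluid holding ca. 1.7×10^6 LOX cells. Dosing was ip on days 1, 5 and 9, starting 24 h after implantation, by exact body weight, as a solution or suspension in saline plus Tween 80, freshly prepared daily. KE is the net log change in viable tumor cells from start to end of treatment. Bracketed KE assumes Poisson survival, with 60-day survivors tumor-free.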

P388 [13] = experiment: Percent increase in life span of dying mice tested in vivo at 45.5 mg/kg against ip implanted P388 Leukemia in mice; type: functional; conditions: Mus musculus, route intraperitoneal; method in brief: as §3
[14] = Change in tumor cell population in ip implanted LOX amelanotic melanoma in mice after administration of compound at 45.5 mg/kg; type: functional, Mus musculus; conditions: route intraperitoneal; method in brief: as §6
[15] = Percent increase in life span of dying mice tested in vivo at 22.75 mg/kg against ip implanted LOX amelanotic melanoma in mice (60-day survivors); type: functional; conditions: Mus musculus, 1440 h, route intraperitoneal; method in brief: as §2
[16] = Change in tumor cell population in ip implanted LOX amelanotic melanoma in mice after administration of compound at 182 mg/kg; type: functional, Mus musculus; conditions: route intraperitoneal; method in brief: as §6
[17] = Change in tumor cell population in ip implanted LOX amelanotic melanoma in mice after administration of compound at 91 mg/kg; type: functional, Mus musculus; conditions: route intraperitoneal; method in brief: as §6
[18] = Percent increase in life span of dying mice tested in vivo at 45.5 mg/kg against ip implanted LOX amelanotic melanoma in mice (60-day survivors); type: functional; conditions: Mus musculus, 1440 h, route intraperitoneal; method in brief: as §2

IC50 (HT-29): > 100 µM
IC50 (A549): > 100 µM
IC50 (L1210 (Mus musculus)): > 100 µM
Structure (SMILES): CNC(=O)OCc1nc(Sc2ccccc2)n(C)c1COC(=O)NC
IC50 [1]: > 100 µM
IC50 [2]: > 100 µM

IC50 (HT-29): > 1000 µM
IC50 (A549): > 1000 µM
IC50 (L1210 (Mus musculus)): > 100 µM
Structure (SMILES): CNC(=O)OCc1nc2n(c1COC(=O)NC)CCCS2
IC50 [1]: > 650 µM
IC50 [2]: > 1000 µM

Structure (SMILES): CNC(=O)OCc1nc([S+](C)[O-])n(C)c1COC(=O)NC (stereo unspecified)
ILS at 182 mg/kg [3]: 2%
ILS at 22.8 mg/kg (P388 [4]): 10%
KE (P388 [5]): 1.4
ILS at 91 mg/kg [6]: -8%
KE (P388 [7]): 1.4
KE (P388 [8]): 1.3
ILS at 11.4 mg/kg (P388 [9]): 10%
ILS at 91 mg/kg (P388 [10]): 17%
KE (P388 [11]): 0.9
KE [12]: 2
ILS at 45.5 mg/kg (P388 [13]): 27%
KE [14]: 2
ILS at 22.75 mg/kg [15]: -7%
KE [16]: 1.8
KE [17]: 2
ILS at 45.5 mg/kg [18]: -8%
